Experimental data published in ChEMBL document CHEMBL1125137, “Synthesis and structure-activity relationships of N,N'-di-o-tolylguanidine analogues, high-affinity ligands for the haloperidol-sensitive sigma receptor” (J Med Chem, 1990).

Key:
[1] = molecular target: Glutamate [NMDA] receptor; assay: (§1) In vitro inhibitory activity against [3H](+)-MK-801 binding to PCP receptor in guinea pig brain membrane homogenates; assay type: cell membranes, Cavia porcellus
Summary of the method: (§2)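 [3H](+)-MK-801 (97 Ci/mmol) at 1 nM final with guinea pig brain membranes at 150 μg protein/mL. Assay and filtration buffer was 5 mM Tris-HCl pH 7.4. Incubation 4 h at 25 °C. Nonspecific binding measured with 10 μM TCP or MK-801. Bound ligand collected by glass-fiber filtration and counted by scintillation. IC50 taken from displacement curves.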

[2] = molecular target: Glutamate [NMDA] receptor; assay: In vitro inhibitory activity against [3H]-TCP binding to PCP receptor in guinea pig brain membrane homogenates; assay type: cell membranes, Cavia porcellus
Summary of the method: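 Displacement of 1.8 nM [3H]TCP (100 Ci/mmol) from guinea pig brain membranes (800 μg protein/mL, 50 mM Tris-HCl pH 7.4). Incubation 45 min at room temperature. Nonspecific binding defined by 10 μM PCP. Vacuum filtration on glass-fiber filters, two washes, scintillation counting. IC50 interpolated from semilog displacement curves.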

[3] = molecular target: sigma receptor (guinea pig); assay: In vitro inhibitory activity against [3H]- (+)-3-PPP binding to sigma receptor in guinea pig brain membrane homogenates
[4] = molecular target: Glutamate [NMDA] receptor; assay: as §1; assay type: cell membranes, Cavia porcellus; summary of the method: as §2; remark: listed apart in the source

IC50 [1] [µM] | IC50 [2] [µM] | Structure (SMILES) | further results
13.3 | 31 | Cc1ccc(N=C(N)Nc2ccc(C)cc2)cc1 | –
– | > 10 | N=C(NC1C2CC3CC(C2)CC1C3)NC1C2CC3CC(C2)CC1C3 (stereo not drawn) | –
– | 4.15 | N=C(Nc1ccccc1C(F)(F)F)Nc1ccccc1C(F)(F)F | –
> 10 | – | Cc1ccccc1/N=C(\N)NC1C2CC3CC(C2)CC1C3 (stereo not drawn) | –
– | > 10 | N=C(NC12CC3CC(CC(C3)C1)C2)NC12CC3CC(CC(C3)C1)C2 | –
– | 4.3 | Cc1cc([N+](=O)[O-])ccc1NC(=N)Nc1ccc([N+](=O)[O-])cc1C | –
– | – | N=C(N)N(c1ccccc1)c1ccccc1 | IC50 [3]: > 100 µM
> 10 | – | N=C(Nc1ccccc1I)NC1CC2CCC1C2 (stereo not drawn) | IC50 [4]: > 10 µM
> 10 | – | NC(=Nc1ccccc1-c1ccccc1)Nc1ccccc1-c1ccccc1 | –
> 10 | – | N=C(NC1C[C@H]1c1ccccc1)NC12CC3CC(CC(C3)C1)C2 (stereo partly drawn) | –
– | > 10 | N=C(NC1CCCCC1)NC12CC3CC(CC(C3)C1)C2 | –
> 10 | – | N=C(NC1CC2CCC1C2)NC1CC2CCC1C2 (stereo not drawn) [listing 1 of 2 here] | –
– | > 10 | Cc1cc(Br)ccc1N=C(N)Nc1ccc(Br)cc1C | –
– | 34 | NC(=Nc1ccc(Br)cc1)Nc1ccc(Br)cc1 | –
> 10 | – | N=C(Nc1ccccc1I)Nc1ccccc1/C=C/c1ccccc1 | –
– | 32 | Cc1cccc(C)c1N=C(N)Nc1c(C)cccc1C | –
0.24 | 0.21 | NC(=Nc1ccccc1I)Nc1ccccc1I | –
5 | – | Cc1ccccc1NC(N)=NC1CC2CCC1(C)C2(C)C (stereo not drawn) | –
> 10 | – | N/C(=N\c1ccccc1[N+](=O)[O-])NC12CC3CC(CC(C3)C1)C2 | –
– | 6.8 | N=C(NCc1ccccc1)NCc1ccccc1 | –
> 9.6 | – | CC(C)(C)/N=C(\N)Nc1ccccc1I | –
> 10 | – | NC(=Nc1ccccc1-c1ccccc1)NC12CC3CC(CC(C3)C1)C2 | –
– | 1.9 | Cc1ccccc1/N=C(/N)Nc1c(C)cccc1C | –
> 10 | – | CC1(C)C2CCC1(C)C(/N=C(\N)Nc1ccccc1I)C2 (stereo not drawn) | –

IC50 [1] [µM] | IC50 [2] [µM] | Structure (SMILES) | further results
– | 2.5 | Cc1ccccc1/N=C(/N)Nc1cccc(O)c1 | –
> 10 | – | N=C(Nc1ccccc1/C=C/c1ccccc1)NC1C2CC3CC(C2)CC1C3 (stereo not drawn) | –
0.82 | 0.358 | CCc1ccccc1N=C(N)Nc1ccccc1CC | –
> 10 | – | NC(=Nc1ccccc1-c1ccccc1)Nc1cccc2ccccc12 | –
3.5 | – | N=C(Nc1ccccc1/C=C/c1ccccc1)NC12CC3CC(CC(C3)C1)C2 | –
> 10 | – | Cc1cc(N)ccc1N=C(N)Nc1cccc(O)c1 | –
0.275 | – | CC(C)c1ccccc1N=C(N)Nc1ccccc1C(C)C | –
– | 49 | CCCCNC(=N)NCCCC | –
> 10 | – | Cc1ccccc1N/C(N)=N/C1CC[C@@]2(C)C(=CCC3C2CC[C@@]2(C)C3CC[C@@H]2C(C)CCCC(C)C)C1 (stereo partly drawn) | –
2.11 | – | CCCc1cccc(NC(=N)Nc2cccc(CCC)c2)c1 | –
– | – | NC1=Nc2cccc3cccc(c23)N1 | IC50 [4]: > 10 µM
26.8 | – | CC(C)c1ccc(NC(=N)Nc2ccc(C(C)C)cc2)cc1 | –
38.3 | – | CC(C)(C)c1ccccc1N=C(N)Nc1ccccc1C(C)(C)C | –
> 10 | – | CC(=O)[C@H]1CCC2C3CC=C4CC(/N=C(\N)Nc5ccccc5C)CC[C@]4(C)C3CC[C@@]21C (stereo partly drawn) | –
– | 4.35 | Cc1ccccc1/N=C(/N)Nc1ccc(N)cc1C | –
0.134 | – | N=C(Nc1cccc2ccccc12)Nc1cccc2ccccc12 | –
– | 2.1 | Cc1ccccc1NC(N)=Nc1ccccc1[N+](=O)[O-] | –
– | > 10 | NC1=NCCN1c1ccccc1 | –
0.168 | 0.082 | CCc1cccc(NC(=N)Nc2cccc(CC)c2)c1 | –
2 | – | Cc1ccccc1/N=C(\N)NC12CC3CC(C)(CC(C)(C3)C1)C2 | –
4 | – | CC12CC3CC(C)(C1)CC(/N=C(\N)Nc1ccccc1I)(C3)C2 | –
0.33 | 0.37 | Cc1cccc(NC(=N)Nc2cccc(C)c2)c1 | –
> 10 | – | NC(=Nc1ccccc1I)NC12CC3CC(CC(C3)C1)C2 | –
10.7 | 7.8 | Cc1ccccc1NC(=N)Nc1ccccc1C [DITOLYLGUANIDINE] | –

IC50 [1] [µM] | IC50 [2] [µM] | Structure (SMILES) | further results
> 10 | – | CCCCCCCCN=C(NC1CCCCC1)NC1CCCCC1 | –
> 10 | – | NC1=Nc2ccccc2-c2ccccc2N1 | –
10 | > 10 | Cc1ccccc1N=C(N)NC1CCCCC1 | –
– | 5.7 | Cc1ccccc1/N=C(/N)Nc1ccc([N+](=O)[O-])cc1C | –
– | > 10 | NC1=Nc2ccccc2CN1c1ccccc1 | –
– | 2.05 | Cc1ccccc1N=C(N)Nc1ccccc1I | –
> 10 | – | Cc1ccccc1/N=C(/N)Nc1ccccc1/C=C/c1ccccc1 | –
– | > 100 | Cc1cc(N)ccc1NC(=N)Nc1ccc(N)cc1C | –
– | > 10 | ONC(=NC1CCCCC1)NC1CCCCC1 | –
> 10 | – | Cc1ccccc1NC(N)=NC1CC2CCC1C2 (stereo not drawn) | IC50 [4]: > 10 µM
0.498 | – | CC(C)c1cccc(NC(=N)Nc2cccc(C(C)C)c2)c1 | –
> 10 | – | N=C(Nc1ccccc1/C=C/c1c(F)c(F)c(F)c(F)c1F)NC12CC3CC(CC(C3)C1)C2 | –
– | 12 | Cc1ccccc1N=C(N)Nc1ccccc1N | –
– | > 10 | CNC(=N)NC | –
> 10 | – | N=C1N(c2ccccc2)CCN1c1ccccc1 | –
> 10 | – | N=C(Nc1ccccc1CCc1ccccc1)NC12CC3CC(CC(C3)C1)C2 | –
> 10 | – | CC12CC3CC(C)(C1)CC(/N=C(\N)Nc1ccccc1/C=C/c1ccccc1)(C3)C2 | –
5 | – | N=C(NC1CC2CCC1C2)NC1CC2CCC1C2 (stereo not drawn) [listing 2 of 2 here] | –
> 10 | – | N=C(Nc1ccccc1I)NC1C2CC3CC(C2)CC1C3 (stereo not drawn) | –
– | > 10 | CN=C(NC1CCCCC1)NC1CCCCC1 | IC50 [4]: > 10 µM
– | > 10 | NC(=NC1CCCCC1)NC1CCCCC1 | –
10.3 | – | CCc1ccc(NC(=N)Nc2ccc(CC)cc2)cc1 | –
– | 37 | Cc1cc([N+](=O)[O-])ccc1NC(N)=Nc1cccc(O)c1 | –
– | 32 | Cc1ccccc1/N=C(\N)NC12CC3CC(CC(C3)C1)C2 | –

Structure (SMILES) | IC50 [1] [µM] | IC50 [2] [µM] | further results
N=C(Nc1ccccc1)Nc1ccccc1 | – | 3.45 | –
